Results published in article PMC3387347 (Investigational new drugs, 2012).

How the values were obtained:
[1] = In vivo cassette dosing pharmacokinetic study in normal mice; design: species or system mouse; conditions: for AUCb: normal brain; for Kp / clearance / Vd: male, ICR, mouse, 5 mg/kg, normal mice; for Kp: brain, intravenous, Pb (brain partition coefficient, AUCb/AUCp); for clearance / Vd: plasma, iv; for clearance: CL (total systemic clearance); for Vd: Vd (apparent volume of distribution)
Procedure, shortened: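 Adult male ICR mice each received a compound mixture in NMP:PEG300:water (1:4:5 by volume) as an IV bolus into a lateral tail vein. The dose was about 5 mg/kg per compound, with one compound at 1.67 mg/kg. Plasma and brain were collected at various times, stored at −80°C and quantified by LC/MS/MS. AUCb was derived by noncompartmental analysis.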

[2] = mice; cited from earlier work
[3] = system: Pgp; conditions: cited from earlier work
[4] = cassette B, IV approximately 5 mg/kg
[5] = cassette C, IV approximately 5 mg/kg

COc1cc2ncnc(Nc3ccc(F)c(Cl)c3)c2cc1OCCCN1CCOCC1 [Gefitinib]
AUCb ([1]; cassette A, IV approximately 5 mg/kg (ON271320 1.67 mg/kg)): 1968.6 ng·h/g
AUCb [1, 4]: 2685.2 ng·h/g
AUCb [1, 5]: 3491.2 ng·h/g
Kp [1, 4]: 2.5
Kp [1, 5]: 1.9
clearance [1, 4]: 71.7 mL/min/kg
clearance [1, 5]: 43.3 mL/min/kg
Vd [1, 4]: 9.9 L/kg
Vd [1, 5]: 8.9 L/kg
bound to plasma proteins [2]: 95%
concentration reported to inhibit Pgp [3]: 100 µM
